Data reported in ChEMBL document CHEMBL1148725, “2,2,2-Trichloro-N-({2-[2-(dimethylamino)ethyl]-1,3-dioxo-2,3-dihydro-1H-benzo[de]isoquinolin- 5-yl}carbamoyl)acetamide (UNBS3157), a novel nonhematotoxic naphthalimide derivative with potent antitumor activity” (J Med Chem, 2007).

Experiments:
[1] = Antiproliferative activity against Hs683 cells after 72 hrs by MTT assay; type: functional, cell-based, Homo sapiens, Hs 683
Method in brief: (§1)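 Cells cultured with each compound for three days; growth then read by the MTT colorimetric assay and reported as IC50 (µM).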

[2] = tested on: MCF7; experiment: Antiproliferative activity against MCF7 cells after 72 hrs by MTT assay; type: functional, cell-based, Homo sapiens; method in brief: as §1
[3] = Antiproliferative activity against U373MG cells after 72 hrs by MTT assay; type: functional, cell-based, Homo sapiens, U-373MG ATCC; method in brief: as §1
[4] = tested on: LoVo; experiment: Antiproliferative activity against LoVo cells after 72 hrs by MTT assay; type: functional, cell-based, Homo sapiens; method in brief: as §1
[5] = tested on: HCT-15; experiment: Antiproliferative activity against HCT15 cells after 72 hrs by MTT assay; type: functional, cell-based, Homo sapiens; method in brief: as §1
[6] = Toxicity in ip dosed B6D2F1 mouse; type: organism-based; conditions: in vivo
Method in brief: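 Acute MTD was set by a single i.p. dose to groups of three healthy female B6D2F1 mice, at 2.5, 5, 10, 20, 40, 80 and 160 mg/kg. The MTD is the dose just below the lowest dose that killed at least one mouse.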

[7] = tested on: L1210; experiment: Antitumor activity in L1210 cells xenografted B6D2F1 mouse at 40 mg/kg, ip relative to control; type: functional; conditions: route intraperitoneal
Method in brief: (§2)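 Mice grafted with L1210 leukaemia cells on day 0, then dosed i.p. four times weekly on days 1-4 and 8-11. Five mice per group. Outcome is %T/C, the median survival of treated over control. Kruskal-Wallis test followed by Dunn comparisons against control.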

[8] = tested on: A549; experiment: Antiproliferative activity against A549 cells after 72 hrs by MTT assay; type: functional, cell-based, Homo sapiens; method in brief: as §1
[9] = tested on: L1210; experiment: Antitumor activity in L1210 cells xenografted B6D2F1 mouse at 20 mg/kg, ip relative to control; type: functional; conditions: route intraperitoneal; method in brief: as §2
[10] = tested on: L1210; experiment: Antitumor activity in L1210 cells xenografted B6D2F1 mouse at 10 mg/kg, ip relative to control; type: functional; conditions: route intraperitoneal; method in brief: as §2
[11] = tested on: L1210; experiment: Antitumor activity in L1210 cells xenografted B6D2F1 mouse at 80 mg/kg, ip relative to control; type: functional; conditions: route intraperitoneal; method in brief: as §2

Structure (SMILES) | IC50 ([1]; Homo sapiens, Hs 683, 72 h) | IC50 ([2]; Homo sapiens, MCF7, 72 h) | IC50 ([3]; Homo sapiens, U373 MG, 72 h) | IC50 ([4]; Homo sapiens, LoVo, 72 h) | IC50 ([5]; Homo sapiens, HCT-15, 72 h) | MTD [6] | Activity [7] | IC50 ([8]; Homo sapiens, A549, 72 h) | Activity [9] | Activity [10] | IC50 ([1]; hs 683) | IC50 ([3]; u-373mg atcc) | IC50 ([4]; lovo) | IC50 ([5]; hct-15) | IC50 ([8]; a549) | IC50 ([2]; mcf7) | Activity [11]
COC(=O)Nc1cc2c3c(cccc3c1)C(=O)N(CCN(C)C)C2=O | 3.3 µM | > 10 µM | 4.2 µM | 4.1 µM | 7.2 µM | 40 mg/kg | 133% | 5.9 µM | – | – | – | – | – | – | – | – | –
CN(C)CCN1C(=O)c2cccc3cc([N+](=O)[O-])cc(c23)C1=O [MITONAFIDE] | 3.7 µM | – | 1.3 µM | 0.4 µM | 2.6 µM | 40 mg/kg | – | 2.4 µM | 193% | – | – | – | – | – | – | – | –
CCOC(=O)CC(=O)Nc1cc2c3c(cccc3c1)C(=O)N(CCN(C)C)C2=O | > 10 µM | > 10 µM | > 10 µM | > 10 µM | > 10 µM | > 80 mg/kg | – | > 10 µM | – | 129% | – | – | – | – | – | – | –
CN(C)CCN1C(=O)c2cccc3cc(NC(=O)Cc4ccc(Cl)cc4)cc(c23)C1=O | 7 µM | 4.8 µM | 5.8 µM | 4.8 µM | 5.5 µM | 20 mg/kg | – | 4.7 µM | – | 200% | – | – | – | – | – | – | –
CN(C)CCN1C(=O)c2cccc3cc(NCc4ccc5c(c4)OCO5)cc(c23)C1=O | – | – | – | – | – | > 80 mg/kg | 140% | – | – | – | 9.8 µM | > 10 µM | 4.8 µM | 8.2 µM | 8.5 µM | – | –
CN(C)CCN1C(=O)c2cccc3cc(NC(=O)c4ccccc4)cc(c23)C1=O | 5.6 µM | > 10 µM | 6 µM | 3.7 µM | 8.4 µM | 40 mg/kg | – | 8.5 µM | 167% | – | – | – | – | – | – | – | –
CCOC(=O)NC(=O)Nc1cc2c3c(cccc3c1)C(=O)N(CCN(C)C)C2=O | 3.6 µM | 6.3 µM | 4.1 µM | 7.7 µM | 4.4 µM | 80 mg/kg | 207% | 4.9 µM | – | – | – | – | – | – | – | – | –
CN(C)CCN1C(=O)c2cccc3cc(NC(=O)C(F)(F)F)cc(c23)C1=O | 8.7 µM | 9.6 µM | 8.1 µM | 4.5 µM | > 10 µM | 40 mg/kg | 124% | 9.5 µM | – | – | – | – | – | – | – | – | –
CN(C)CCN1C(=O)c2cccc3cc(NC(=O)NCCCl)cc(c23)C1=O | 4.6 µM | 3.9 µM | 1 µM | 1.8 µM | 5.6 µM | > 80 mg/kg | – | 3 µM | 156% | – | – | – | – | – | – | – | –
CN(C)CCN1C(=O)c2cccc3cc(NC(=O)NC(=O)c4ccccc4)cc(c23)C1=O | 3 µM | 3.6 µM | 3.4 µM | 2.1 µM | 3.4 µM | 40 mg/kg | 140% | 2 µM | – | – | – | – | – | – | – | – | –
CN(C)CCN1C(=O)c2cccc3cc(NC(=O)Nc4cc5c6c(cccc6c4)C(=O)N(CCN(C)C)C5=O)cc(c23)C1=O | 5 µM | 4.8 µM | 3.6 µM | 2.8 µM | 4.6 µM | 40 mg/kg | – | 3.6 µM | 124% | – | – | – | – | – | – | – | –
CN(C)CCN1C(=O)c2cccc3cc(N)cc(c23)C1=O.Cl | 4.7 µM | – | 4.5 µM | 3.5 µM | 8.8 µM | – | – | 4.8 µM | – | 120% | – | – | – | – | – | 9 µM | –
CN(C)CCN1C(=O)c2cccc3cc(NC(=O)NC(=O)CCl)cc(c23)C1=O | 3 µM | 4.9 µM | 3.3 µM | 2.9 µM | 4.5 µM | 20 mg/kg | – | 4.1 µM | 147% | – | – | – | – | – | – | – | –
COc1ccc(CC(=O)Nc2cc3c4c(cccc4c2)C(=O)N(CCN(C)C)C3=O)cc1 | 4.2 µM | 2.2 µM | 2.7 µM | 1.3 µM | 2.8 µM | 10 mg/kg | – | 3.2 µM | – | 107% | – | – | – | – | – | – | –
CN(C)CCN1C(=O)c2cccc3cc(NC(=O)C(Cl)(Cl)Cl)cc(c23)C1=O | > 10 µM | > 10 µM | 8.9 µM | 6.4 µM | > 10 µM | > 80 mg/kg | – | 10 µM | 150% | – | – | – | – | – | – | – | –
CN(C)CCN1C(=O)c2cccc3cc(NCc4ccccc4O[C@H]4O[C@H](CO)[C@@H](O)[C@H](O)[C@H]4O)cc(c23)C1=O.Cl | > 10 µM | > 10 µM | > 10 µM | > 10 µM | > 10 µM | > 80 mg/kg | 129% | > 10 µM | – | – | – | – | – | – | – | – | –
CN(C)CCN1C(=O)c2cccc3cc(/N=C\c4cc(O)ccc4O)cc(c23)C1=O.Cl | – | 6.3 µM | 4.7 µM | – | – | 40 mg/kg | 210% | – | – | – | 4.9 µM | – | 3.7 µM | 4.3 µM | 3.9 µM | – | –
CN(C)CCN1C(=O)c2cccc3cc(NC(=O)Nc4ccc(OC(F)(F)F)cc4)cc(c23)C1=O | 2.6 µM | 6.5 µM | 3.1 µM | 3.2 µM | 5.8 µM | > 80 mg/kg | – | 3.1 µM | – | – | – | – | – | – | – | – | 194%
